According to ChEMBL document CHEMBL4229360, “Antimalarial agents against both sexual and asexual parasites stages: structure-activity relationships and biological studies of the Malaria Box compound 1-[5-(4-bromo-2-chlorophenyl)furan-2-yl]-N-[(piperidin-4-yl)methyl]methanamine (MMV019918) and analogues” (Eur J Med Chem, 2018):
pIC50: −log10 of the molar value.

Tests used:
[1] = Cardiotoxicity in Langendorff perfused Wistar rat heart assessed as QTc interval time at 1 uM by electrocardiography (reference value: 76.45 to 80.07 milliseconds); format: toxicity, tissue-based
[2] = target: T1, Voltage-dependent L-type calcium channel subunit alpha-1C (Rattus norvegicus, UniProt P22002); test: Inhibition of CaV1.2 channel in rat tail artery myocytes assessed as reduction in Ba2+ current at 30 uM at -50 mV holding potential by whole-cell patch-clamp assay; format: cell-based
Outline: (§1)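 Freshly isolated rat tail artery smooth muscle cells (collagenase digestion), whole-cell patch clamp at 20–22 °C. External solution: 5 mM Ba2+, 30 mM TEA; Cs+-based internal solution, pH 7.4. Currents from 250-ms pulses to 0 mV from Vh −50 mV at 0.067 Hz, after 7–10 min stabilisation. Leak corrected with 10 μM nifedipine. Peak current as % of control; n = 3–6 cells from ≥3 animals.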

[3] = Cardiotoxicity in Langendorff perfused Wistar rat heart assessed as reduction of left ventricular pressure; format: toxicity, tissue-based
[4] = Cytotoxicity against mouse NIH/3T3 cells after 24 hrs by neutral red uptake assay; format: cell-based, NIH3T3; settings: read-out: TC50
Outline: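 NIH3T3 cells exposed for 24 h; viability by neutral red uptake. Mean of three experiments, six replicates each.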

Plasmodium falciparum [5] = test: Gametocytocidal activity against Plasmodium falciparum 3D7 elo1-pfs16-CBG99 late-stage (4 to 5) gametocytes assessed as inhibition of parasite viability after 72 hrs by luciferase reporter assay; format: functional, organism-based; settings: 3D7 elo1-pfs16-CBG99, 72 h
Outline: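 Transgenic 3D7elo1-pfs16-CBG99 gametocytes express CBG99 luciferase from the pfs16 promoter. Stage IV–V gametocytes (Giemsa-checked) were exposed at day 8–10 after NAG addition to serial dilutions in complete medium for 72 h. Samples at 2% haematocrit were then mixed 1:1 with D-luciferin (1 mM, pH 5.5 citrate) for 10 min and luminescence was read. IC50 came from non-linear regression, mean of ≥3 experiments in duplicate.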

Plasmodium falciparum [6] = test: Gametocytocidal activity against Plasmodium falciparum NF54 HGL gametocytes assessed as inhibition of parasite viability after 72 hrs by ONE-Glo reagent based luminescence assay; format: functional, organism-based
Outline: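 NF54 gametocytes raised in 5% haematocrit RPMI1640/10% human serum, with 50 mM NAG on days 4–9. Mainly stage IV gametocytes isolated on day 11 by Percoll gradient and seeded at 5000 cells/well, final DMSO 0.1%. Incubated 72 h at 37 °C, 3% O2, 4% CO2; viability by ONE-Glo luminescence.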

[7] = Cardiotoxicity in Langendorff perfused Wistar rat heart assessed as QRS interval time at 0.1 uM by electrocardiography (reference value: 13.31 to 14.35 milliseconds); format: toxicity, tissue-based
[8] = Cardiotoxicity in Langendorff perfused Wistar rat heart assessed as QTc interval time at 10 uM by electrocardiography (reference value: 76.45 to 80.07 milliseconds); format: toxicity, tissue-based
[9] = target: T1, Voltage-dependent L-type calcium channel subunit alpha-1C; test: Inhibition of CaV1.2 channel in rat tail artery myocytes assessed as reduction in Ba2+ current at -50 mV holding potential by whole-cell patch-clamp assay; format: cell-based; outline: as §1
[10] = target: T2, Phosphoethanolamine N-methyltransferase (Plasmodium falciparum) (UniProt Q8IDQ9); test: Inhibition of plasmodium falciparum phosphoethanolamine N-methyltransferase expressed in Escherichia coli assessed as remaining enzyme activity at 100 uM using phosphoethanolamine as substrate and [methyl-14C] SAM by radiochemical assay
T2 sequence (whole entry): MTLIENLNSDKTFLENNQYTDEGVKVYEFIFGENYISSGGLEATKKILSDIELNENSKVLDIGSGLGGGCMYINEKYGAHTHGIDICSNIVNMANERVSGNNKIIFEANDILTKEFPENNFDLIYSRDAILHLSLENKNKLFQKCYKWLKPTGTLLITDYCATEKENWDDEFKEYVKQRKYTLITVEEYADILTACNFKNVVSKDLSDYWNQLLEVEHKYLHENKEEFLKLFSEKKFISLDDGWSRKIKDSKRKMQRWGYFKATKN
Outline: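 Recombinant PfPMT purified from E. coli, 2 μg per 100 μL reaction. Buffer 0.1 M HEPES-KOH pH 8.0, 2 mM Na2EDTA, 10% glycerol, 5% DMSO, with 30 μM SAM (100 nCi [methyl-14C]SAM) and 55 μM phosphoethanolamine; radiochemical read-out.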

T1 sequence (P22002 whole entry): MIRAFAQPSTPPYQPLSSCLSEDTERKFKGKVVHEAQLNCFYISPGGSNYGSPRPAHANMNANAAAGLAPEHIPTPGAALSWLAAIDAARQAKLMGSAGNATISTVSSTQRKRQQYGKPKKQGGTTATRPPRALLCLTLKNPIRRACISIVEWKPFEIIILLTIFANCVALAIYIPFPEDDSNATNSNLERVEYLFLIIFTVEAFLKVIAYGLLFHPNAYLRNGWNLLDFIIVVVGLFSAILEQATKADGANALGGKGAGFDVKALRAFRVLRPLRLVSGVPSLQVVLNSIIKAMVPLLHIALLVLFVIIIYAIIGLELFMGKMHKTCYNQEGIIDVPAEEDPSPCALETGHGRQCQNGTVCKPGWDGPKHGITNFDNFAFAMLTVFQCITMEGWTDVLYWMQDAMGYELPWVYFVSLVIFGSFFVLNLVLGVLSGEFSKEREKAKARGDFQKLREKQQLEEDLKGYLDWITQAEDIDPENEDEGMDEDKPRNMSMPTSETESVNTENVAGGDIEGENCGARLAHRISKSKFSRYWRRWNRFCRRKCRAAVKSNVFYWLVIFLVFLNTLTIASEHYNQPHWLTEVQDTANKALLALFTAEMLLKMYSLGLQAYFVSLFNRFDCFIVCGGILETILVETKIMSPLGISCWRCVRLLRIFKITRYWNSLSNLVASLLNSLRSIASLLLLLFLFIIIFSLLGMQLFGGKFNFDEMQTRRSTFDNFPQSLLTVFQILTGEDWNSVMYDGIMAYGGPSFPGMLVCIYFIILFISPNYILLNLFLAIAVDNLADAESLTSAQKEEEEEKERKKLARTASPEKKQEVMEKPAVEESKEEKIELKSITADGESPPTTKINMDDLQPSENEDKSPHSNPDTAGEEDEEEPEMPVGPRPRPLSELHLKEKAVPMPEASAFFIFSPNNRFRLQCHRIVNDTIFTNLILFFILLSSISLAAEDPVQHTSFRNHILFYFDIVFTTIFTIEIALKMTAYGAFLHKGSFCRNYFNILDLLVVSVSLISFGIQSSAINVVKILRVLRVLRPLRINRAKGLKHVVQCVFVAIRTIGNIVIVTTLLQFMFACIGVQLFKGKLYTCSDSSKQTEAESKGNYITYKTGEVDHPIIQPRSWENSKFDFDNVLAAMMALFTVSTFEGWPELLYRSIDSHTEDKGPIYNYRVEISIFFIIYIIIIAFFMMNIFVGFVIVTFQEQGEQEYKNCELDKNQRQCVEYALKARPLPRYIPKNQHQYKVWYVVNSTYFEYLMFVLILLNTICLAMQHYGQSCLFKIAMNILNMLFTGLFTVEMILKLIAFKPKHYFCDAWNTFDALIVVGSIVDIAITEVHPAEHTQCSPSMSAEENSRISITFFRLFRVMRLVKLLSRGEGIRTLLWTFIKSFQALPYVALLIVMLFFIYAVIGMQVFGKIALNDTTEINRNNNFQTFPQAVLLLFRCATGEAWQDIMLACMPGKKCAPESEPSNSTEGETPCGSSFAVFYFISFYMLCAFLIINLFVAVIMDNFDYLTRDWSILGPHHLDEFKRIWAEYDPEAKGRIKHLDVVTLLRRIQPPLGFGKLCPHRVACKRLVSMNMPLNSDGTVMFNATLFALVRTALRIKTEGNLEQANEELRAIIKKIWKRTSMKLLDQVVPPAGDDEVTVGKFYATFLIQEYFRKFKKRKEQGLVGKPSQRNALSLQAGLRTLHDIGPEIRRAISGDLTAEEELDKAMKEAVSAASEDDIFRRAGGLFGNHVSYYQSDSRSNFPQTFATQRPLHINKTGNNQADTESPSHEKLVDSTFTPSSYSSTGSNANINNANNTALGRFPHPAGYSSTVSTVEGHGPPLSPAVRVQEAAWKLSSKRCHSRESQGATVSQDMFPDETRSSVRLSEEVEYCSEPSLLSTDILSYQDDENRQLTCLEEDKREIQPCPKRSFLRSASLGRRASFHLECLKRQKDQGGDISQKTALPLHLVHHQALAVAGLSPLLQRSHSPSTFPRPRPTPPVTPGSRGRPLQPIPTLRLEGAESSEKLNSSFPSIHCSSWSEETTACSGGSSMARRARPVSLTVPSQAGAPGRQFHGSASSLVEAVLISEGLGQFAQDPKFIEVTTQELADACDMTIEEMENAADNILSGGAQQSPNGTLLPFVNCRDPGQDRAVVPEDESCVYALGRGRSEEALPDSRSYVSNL

Clc1ccc(-c2ccc(CNCC3CCNCC3)o2)c(-c2ccccc2)c1
Time [1]: 77.21 ms
inhibition (INH) [2]: Active
Activity [3]: Dose-dependent effect
CC50 at 24 h [4]: 20 µM
pIC50 (Plasmodium falciparum [5]): 5.85
pIC50 (Plasmodium falciparum [6]): 7.37
Time [7]: 14.2 ms
Time [8]: 83.77 ms
pIC50 [9]: 5.48
inhibition (INH) ([9]; rat): Dose-dependent effect
Activity [10]: 30%
